This note sets out measurements from ChEMBL document CHEMBL4004841, “6-Cyclohexylmethyl-3-hydroxypyrimidine-2,4-dione as an inhibitor scaffold of HIV reverase transcriptase: Impacts of the 3-OH on inhibiting RNase H and polymerase” (Eur J Med Chem, 2017).

Series [1] can be described thus: Inhibition of RNase H activity of full length HIV reverse transcriptase using RNA-DNA duplex HTS-1 substrate. The arrangement: species or system Human immunodeficiency virus.
Series [2] in a line: Inhibition of HIV reverse transcriptase polymerase activity assessed as reduction in dNTP incorporation using 100 nucleotide DNA/18 nucleotide DNA as template/primer measured after 30 mins. More on the design: species or system Human immunodeficiency virus. A digest of the protocol: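 20 nM full-length RT with 40 nM template/primer (18-nt DNA primer on 100-nt DNA template) and 10 μM dNTPs in 50 mM Tris pH 7.8, 50 mM NaCl, 1% DMSO, rising compound concentrations; started with 6 mM MgCl2, 30 min at 37 °C, stopped with 100 mM EDTA. Mean ± standard deviation, ≥2 independent experiments.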

Series [3] is described as follows: Inhibition of strand transfer activity of HIV integrase expressed in Escherichia coli using 5'-[32P]-labeled oligonucleotide substrate after 60 mins by PAGE analysis. The arrangement: species or system Human immunodeficiency virus. A digest of the protocol:
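Recombinant IN (400 nM), purified with 10% glycerol in buffers, with 20 nM 5'-[32P] oligonucleotide substrate and inhibitor dilutions in 50 mM MOPS pH 7.2, 7.5 mM MgCl2, 14.3 mM 2-mercaptoethanol, 37 °C for 60 min; 10% DMSO controls. Products resolved on 20% polyacrylamide–7 M urea gels, quantified by phosphorimaging densitometry; IC50 by logistic nonlinear regression.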

Series [4] relates to Human immunodeficiency virus 1. The experiment in a line: Antiviral activity against HIV1 infected in human P4R5 cells assessed as reduction in viral infection preincubated with cells for 24 hrs followed by viral infection measured after 48 hrs by fluorescence based beta-galactosidase reporter gene assay. Format: functional, cell-based. Particulars: Human immunodeficiency virus 1, P4/R5. The method, boiled down:
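P4R5 indicator cells at 4 × 10^3 per well in DMEM/10% FBS with puromycin (1 μg/ml). Cells pretreated with 1% DMSO or varying drug concentrations for 24h, infected with HIV at MOI 1.25, then incubated 48h. Read-out: lysis, MUG substrate, 4-MU fluorescence (ex 365 nm, em 446 nm). Dose-response; mean ± SD from at least two independent experiments.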

Series [5] relates to Human immunodeficiency virus 1. Put plainly: Antiviral activity against HIV1 infected in human CEM-SS cells assessed as reduction in virus-induced cytopathic effect after 6 days by MTS assay. Format: functional, cell-based. To be noted: Human immunodeficiency virus 1, CEM-SS, 144 h. The method, boiled down: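 CEM-SS cells mixed with pre-titered HIV-1 IIIB and compound, incubated 6 days; virus titer set so virus-control wells lose 70–95% viability. Cell, virus, compound-toxicity and compound-only colorimetric controls on each plate; AZT positive control. Viability by MTS; EC50 derived; mean ± standard deviation from at least two independent experiments.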

Series [6] is described as follows: Cytotoxicity against human P4R5 cells. The series is classed as cell-based.
Series [7] has as its system Human immunodeficiency virus type 1 reverse transcriptase (Human immunodeficiency virus 1), Q72547 [Y181C]. Put plainly: Inhibition of polymerase activity of HIV reverse transcriptase Y181C mutant assessed as reduction in dNTP incorporation up to 10 uM using 100 nucleotide DNA/18 nucleotide DNA as template/primer measured after 30 mins. The method, boiled down: (§1)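 Mutant RT (20 nM) with 40 nM 18-nt DNA primer annealed to 100-nt DNA template and 10 μM dNTPs, in 50 mM Tris pH 7.8, 50 mM NaCl, 1% DMSO, with increasing compound up to 10 μM. Started with 6 mM MgCl2, run 30 min at 37 °C, stopped with 100 mM EDTA; DNA extension measured.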

Series [8] concerns Human immunodeficiency virus type 1 reverse transcriptase (Human immunodeficiency virus 1), Q72547 [K103N]. Put plainly: Inhibition of polymerase activity of HIV reverse transcriptase K103N mutant assessed as reduction in dNTP incorporation up to 10 uM using 100 nucleotide DNA/18 nucleotide DNA as template/primer measured after 30 mins. A digest of the protocol:
as §1

As a reminder, the IC50 is the concentration needed to halve the response being measured. For orientation: EC50 means the concentration that produces a half-maximal response. As usually defined, the CC50 is the concentration at which the toxic effect on the cells reaches its halfway point. A low value points to harm at low concentration.

Calls of active or inactive are those of the source. No cut-off for these calls is given here.

As for `CCc1c(CC2CCCCC2)n(COCc2cccc(Cl)c2F)c(=O)n(O)c1=O`, the figures for the IC50 in series [1], in series [2] and in series [3] were 1.1 µM, 6.5 µM and more than 100 µM, respectively. Further, the figures for the EC50 in series [4] and in series [5] were 0.42 µM and 1.8 µM, respectively. The same compound displayed a CC50 in series [6] of more than 100 µM.

For the compound `CCc1c(CC2CCCCC2)n(COCc2ccc(C)cc2)c(=O)[nH]c1=O`, the values for the IC50 in series [1] and in series [2] were more than 10 µM and 0.36 µM, respectively. Further, in series [4], the 50% effective concentration (EC50) is 0.011 µM. Moreover, in series [6], it took 30 µM to reach half-maximal cytotoxicity (CC50).

In the case of `Cc1c(CC2CCCCC2)n(COCc2ccc(C(F)(F)F)cc2)c(=O)n(O)c1=O`, the values for the IC50 in series [1], in series [2] and in series [3] were 7.6 µM, 10 µM and more than 100 µM, respectively. In series [4], the EC50 was more than 15 µM. In series [6], this compound gave a CC50 of more than 100 µM.

`CCc1c(CC2CCCCC2)n(COCc2ccc(F)c(F)c2)c(=O)[nH]c1=O`: the IC50 in series [1] is more than 10 µM; in series [2], 0.82 µM. For the same compound, the concentration giving a half-maximal response (EC50) in series [4] was 0.014 µM. Also, the cytotoxic concentration (CC50) in series [6] stood at 29 µM.

For `Cc1c(CC2CCCCC2)n(COCc2ccc(F)c(F)c2)c(=O)[nH]c1=O`, the figures for the IC50 in series [1] and in series [2] were more than 10 µM and 10 µM, respectively. For the same compound, in series [4], the EC50 is 0.21 µM. The same compound displayed a CC50 in series [6] of 65 µM.

As to `CC(C)c1c(CC2CCCCC2)n(COCc2ccccc2)c(=O)n(O)c1=O`, the IC50 in series [1] was 5.2 µM; in series [2] it was 0.45 µM; in series [3], more than 100 µM. Moreover, the EC50 in series [4] stood at 0.026 µM. Besides, the inhibition result in series [7] and in series [8] was “inactive” each time. In series [6], this compound displayed a CC50 of more than 100 µM.

For the compound `Cc1c(CC2CCCCC2)n(COCc2ccc(F)c(F)c2)c(=O)n(O)c1=O`, the IC50 was 4.6 µM in series [1], 10 µM in series [2] and more than 100 µM in series [3]. The half-maximal effective concentration (EC50) in series [4] was more than 15 µM. In series [6], this compound registered a cytotoxic concentration (CC50) of more than 100 µM.

As to `CC(C)c1c(Cc2ccccc2)n(COCc2ccccc2)c(=O)[nH]c1=O`, the figures for the IC50 in series [1] and in series [2] were more than 10 µM and 0.42 µM, respectively. The EC50 in series [4] is 0.011 µM. Besides, in series [6], the CC50 was 58 µM.

Consider `Cc1c(CC2CCCCC2)n(COCc2cccc(Cl)c2F)c(=O)[nH]c1=O`, for which the IC50 in series [1] was more than 10 µM; in series [2] it was 10 µM. Further, the EC50 in series [4] turned out to be 0.83 µM. Half-maximal cytotoxicity in series [6] (CC50) was put at 38 µM.

Regarding `CCc1c(CC2CCCCC2)n(COCc2ccc(F)cc2)c(=O)n(O)c1=O`, the IC50 in series [1] is 5.8 µM; in series [2], 1.5 µM; in series [3], more than 100 µM. The 50% effective concentration (EC50) in series [4] turned out to be 0.039 µM; in series [5], 0.32 µM. For the same compound, the CC50 in series [6] was more than 100 µM.

With `CC(C)c1c(CC2CCCCC2)n(COCc2ccc(F)cc2)c(=O)n(O)c1=O`, the results for the IC50 in series [1], in series [2] and in series [3] were 2.7 µM, 9.9 µM and more than 100 µM, respectively. The EC50 in series [4] was determined as 2.4 µM. In series [6], this compound showed a CC50 of more than 100 µM.

Take `Cc1c(CC2CCCCC2)n(COCc2ccccc2)c(=O)n(O)c1=O`: the IC50 in series [1] is 3.1 µM; in series [2], more than 10 µM; in series [3], more than 100 µM. Besides, in series [4], the EC50 was more than 15 µM. The compound also displayed a CC50 in series [6] of more than 100 µM.

Turning to `Cc1c(CC2CCCCC2)n(COCc2cccc(Cl)c2F)c(=O)n(O)c1=O`, the IC50 in series [1] is 2.2 µM; in series [2], more than 10 µM; in series [3], more than 100 µM. Further, the EC50 in series [4] was more than 15 µM. Further, the CC50 in series [6] is more than 100 µM.

Regarding `Cc1c(CC2CCCCC2)n(COCc2ccccc2)c(=O)[nH]c1=O`, the values for the IC50 in series [1] and in series [2] were more than 10 µM and 6.8 µM, respectively. For the same compound, the EC50 in series [4] was 0.065 µM. In series [6], this compound registered a CC50 of more than 100 µM.

Take `CCc1c(CC2CCCCC2)n(COCc2ccc(C(F)(F)F)cc2)c(=O)n(O)c1=O`: the IC50 in series [1] is 10 µM; in series [2], 7 µM; in series [3], more than 100 µM. In series [4], the EC50 was 2.4 µM. In series [6], this compound registered a CC50 of more than 100 µM.

Regarding `CCc1c(CC2CCCCC2)n(COCc2ccc(C(F)(F)F)cc2)c(=O)[nH]c1=O`, the results for the IC50 in series [1] and in series [2] were more than 10 µM and 0.81 µM, respectively. Also, the EC50 in series [4] came out at 0.039 µM. Moreover, half-maximal cytotoxicity in series [6] (CC50) was put at 28 µM.

`CCc1c(CC2CCCCC2)n(COCc2ccccc2)c(=O)n(O)c1=O`: the IC50 in series [1] was 5.5 µM; in series [2], 2.3 µM; in series [3], more than 100 µM. The concentration for a half-maximal effect (EC50) in series [4] turned out to be 0.059 µM; in series [5] it was 0.56 µM. Besides, the CC50 in series [6] was more than 100 µM.

As to `CCc1c(CC2CCCCC2)n(COCc2ccc(C)cc2)c(=O)n(O)c1=O`, the IC50 in series [1] is 2.1 µM; in series [2], 6.5 µM; in series [3], more than 100 µM. Also, the EC50 in series [4] came to 0.43 µM. Moreover, the CC50 in series [6] was more than 100 µM.

`CCc1c(CC2CCCCC2)n(COCc2ccccc2)c(=O)[nH]c1=O`: the IC50 in series [1] was more than 10 µM; in series [2], 0.22 µM. The EC50 in series [4] amounted to 0.0062 µM. Moreover, the CC50 in series [6] is more than 50 µM.

On to `CC(C)c1c(CC2CCCCC2)n(COCc2ccc(F)cc2)c(=O)[nH]c1=O`, for which the IC50 in series [1] was more than 10 µM; in series [2] it was 0.3 µM. For the same compound, the EC50 in series [4] turned out to be 0.0072 µM. The same compound gave a CC50 in series [6] of 31 µM.

In the case of `Cc1c(CC2CCCCC2)n(COCCc2ccc(F)cc2)c(=O)[nH]c1=O`, the IC50 in series [1] and in series [2] was more than 10 µM each time. Moreover, in series [4], the EC50 came out at 5.3 µM. In addition, the midpoint of cytotoxicity in series [6], the CC50, lay at 56 µM.

Regarding `CC(C)c1c(CC2CCCCC2)n(COCc2ccccc2)c(=O)[nH]c1=O`, the figures for the IC50 in series [1] and in series [2] were more than 10 µM and 0.085 µM, respectively. In series [4], the EC50 is 0.0052 µM. The CC50 in series [6] worked out at 23 µM.

Take `CCc1c(CC2CCCCC2)n(COCc2cccc(Cl)c2F)c(=O)[nH]c1=O`: the results for the IC50 in series [1] and in series [2] were more than 10 µM and 1.5 µM, respectively. Moreover, the EC50 in series [4] was found to be 0.048 µM. The compound also gave a CC50 in series [6] of 32 µM.

Turning to `CCc1c(CC2CCCCC2)n(COCc2ccc(F)c(F)c2)c(=O)n(O)c1=O`, the results for the IC50 in series [1], in series [2] and in series [3] were 1.7 µM, more than 10 µM and more than 100 µM, respectively. Moreover, in series [4], the EC50 was 4.1 µM. In series [6], this compound had a cytotoxic concentration (CC50) of more than 100 µM.

For `Cc1c(CC2CCCCC2)n(COCc2ccc(C(F)(F)F)cc2)c(=O)[nH]c1=O`, the half-maximal inhibitory concentration (IC50) was more than 10 µM in series [1] and 10 µM in series [2]. Besides, the concentration for a half-maximal effect (EC50) in series [4] was 0.8 µM. For the same compound, the CC50 in series [6] was more than 100 µM.

On to `Cc1c(CC2CCCCC2)n(COCCc2ccc(F)cc2)c(=O)n(O)c1=O`, for which the 50% inhibitory concentration (IC50) is 3.9 µM in series [1], more than 10 µM in series [2] and more than 100 µM in series [3]. Also, the EC50 in series [4] worked out at 10 µM. This compound registered a CC50 in series [6] of more than 100 µM.

With `CCc1c(CC2CCCCC2)n(COCc2ccc(F)cc2)c(=O)[nH]c1=O`, the figures for the IC50 in series [1] and in series [2] were more than 10 µM and 0.48 µM, respectively. For the same compound, the EC50 in series [4] came out at 0.0075 µM. In series [6], this compound gave a CC50 of 42 µM.
